Published values from different studies.
Each line is one published result; the experiments were not run side by side.

C[C@@H](NCCCc1cccc(C(F)(F)F)c1)c1cccc2ccccc12 has a Tmax of 15 min (male CD-1 mouse; plasma; subcutaneous; 3 mg/kg; single dose).
With CC(C(=O)Nc1c(F)cccc1F)N1CCN(c2ccccc2)CC1 (centres unmarked) the Tmax was 15 min (female C57BL/6 mouse; brain; intraperitoneal; 10 mg/kg).
C=CS(=O)(=O)c1ccc(Nc2nc(OCC3CCCCC3)c3nc[nH]c3n2)cc1 has a Tmax of 4.8 min (male BALB/c mouse; plasma; intraperitoneal; 20 mg/kg; single dose).
For COc1cc2c(NC3CCN(CCCC(=O)NCCCCCCCCCCCC(=O)N[C@H](C(=O)N4C[C@H](O)C[C@H]4C(=O)NCc4ccc(-c5scnc5C)cc4)C(C)(C)C)CC3)nc(N3CCC(F)(F)CC3)nc2cc1OCCCN1CCCC1, the Tmax was 30 min (male C57BL/6 mouse; plasma; intraperitoneal; 50 mg/kg; single dose).
CCN1CCN(Cc2ccc(NC(=O)c3ccc(C)c(NC(=O)c4cncc(-c5cccs5)c4)c3)cc2C(F)(F)F)CC1 has a Tmax of 30 min (mouse; plasma; intraperitoneal; 20 mg/kg; single dose).
For Cc1c(C(=O)O)ccc2c3n(nc12)[C@@H]1[C@H](C3)N(CC2CC2)[C@@]2(C(=O)Nc3cc(Cl)ccc32)[C@H]1c1cccc(Cl)c1F, the Tmax was 282 min (female mouse; plasma; oral; 5 mg/kg).
C[C@@H](N[C@H]1CCN(c2ccc(CC(=O)O)cc2)C1)c1cccc2ccccc12 has a Tmax of 60 min (male CD-1 mouse; plasma; subcutaneous; 3 mg/kg; single dose).
Cc1cc2sc(N)nc2c2cccnc12 has a Tmax of 15 min (female BALB/c mouse; plasma; intraperitoneal; 30 mg/kg; single dose).
With Nc1ncn([C@H]2C[C@H](O)[C@@H](CO)O2)c(=O)n1 the Tmax was 4.98 min (female C57BL/6 mouse; plasma; oral; 0.4 mg/kg).
CCOc1ccc(N(C)S(=O)(=O)c2cc(Cl)sc2C(=O)Nc2cc(Cl)cc(C(=O)O)c2)cc1OC gave a Tmax of 15 min (male C57BL/6 mouse; plasma; intraperitoneal; 10 mg/kg).
For CC(=O)O[C@@]12CO[C@@H]1C[C@H](O)[C@@]1(C)C(=O)[C@H](O)C3=C(C)[C@@H](OC(=O)[C@H](O)[C@@H](NC(=O)OC(C)(C)C)c4ccccc4)C[C@@](O)([C@@H](OC(=O)c4ccccc4)[C@H]21)C3(C)C, the Tmax was 30 min (male Kunming mouse; liver; oral; 20 mg/kg).
